Hits are enriched below; roughly 2.2% of the tested compounds scored in any of these assays.
FN deposition inh = fibronectin deposition inhibition | inhibition, % at 12.6 µM | AH1F fibroblasts, Alexa488-fibronectin deposition fluorescence, overnight | 350,000 compounds, 0.086% hits;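 active = mean inhibition across replicates of 30% or more, regardless of how many single replicates reach that level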
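Material: AH1F fibroblast monolayer depositing Alexa488-labelled fibronectin into matrix | Input: 10000 AH1F cells/well | Medium: DMEM plus 2% serum, read in PBS | Reagent: Alexa488-fibronectin, 24 nM final in well | Compound dosing: One dose per compound, pinned | Schedule: 1 h adhesion, overnight exposure | Measured by: Fluorescence at 485 nm excitation, 525 nm emission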
ERAP1 HTS inh = blocks human ERAP1 aminopeptidase activity | AID 652197 | 340,000 compounds, 0.15% hits | Q9NZ08 | recombinant ERAP1, Leu-AMC fluorescence, 60 min | inhibition, % at 10.7 µM;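 active = mean replicate inhibition of at least 30%, or all replicates individually reaching that 30% level; inactive = mean below 30% and not every replicate reaching it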
FGF22 binding = shifts melting point of recombinant human FGF22. recombinant FGF22 thermal shift, SYPRO orange fluorescence; percent of sucrose octasulfate shift, DMSO zero. 340,000 compounds, 1.5% hits. activity (Tm shift, normalised), % at 9.99 µM. AID 651658;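 active = mean Tm shift, scaled 0 neutral to 100 positive control, at about 1.3% or above, every replicate too, limit read from the data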
SIRT5 block = blocks human SIRT5 desuccinylation of peptide; Q9NXA8; Purified SirT5, succinyl-peptide AMC, trypsin-coupled fluorescence; inhibition, % at 15 µM; 330,000 compounds, 1.1% hits; AID 652115; in the data active = inhibition above about 15%
PGC1a acetyl inh = modulators of PGC1a acetylation | U2OS PGC1a acetylation, AlphaScreen anti-acetyl-lysine; with virally co-expressed GCN5 acetyltransferase | 350,000 compounds, 0.17% hits | inhibition, % at 15.6 µM;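 active = every replicate shows inhibition of at least 40%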
Large screens that a line does not name were inactive; ! = a repeat was not active.

CC(=O)Nc1ccc(NC(=O)c2sc3nc4n(c(=O)c3c2C)CCCCC4)cc1	SIRT5 block 17 (no result: PGC1a acetyl inh)
O=C(/C=C/c1ccccc1)Nc1cccc(S(=O)(=O)Nc2ccccc2F)c1	SIRT5 block 25
O=C(CSc1nc(C2CCCCC2)nc2ccccc12)NCc1ccc2c(c1)OCO2	FGF22 binding 44 (no result: PGC1a acetyl inh)
C[C@@H]1CN([C@@H](C)CO)C(=O)c2cc(NC(=O)Nc3ccc4c(c3)OCO4)ccc2O[C@@H](C)CCCCO[C@H]1CN(C)CC1CCCCC1	FGF22 binding 1.4 (no result: FN deposition inh)
COc1ccc(OC2C(=O)N(c3ccc(C)c(C)c3)C2c2ccc(OC)c(OC)c2)cc1 (stereo not given)	FGF22 binding 43.5
C[C@@H]1CN([C@@H](C)CO)C(=O)c2ccccc2-c2ccccc2CO[C@H]1CN(C)Cc1ccc(C(=O)O)cc1	none
N#CC(C#N)=C1C=CC=CN1/C(=C\c1ccco1)C(=O)c1ccc(Cl)cc1	FN deposition inh 36 (no result: PGC1a acetyl inh)
Cc1ccc(S(=O)(=O)N(C)C[C@H]2Oc3ncc(C#CC4(O)CCCC4)cc3C(=O)N([C@H](C)CO)C[C@H]2C)cc1	none
O=[N+]([O-])c1ccc(Oc2ccc(/C=N/O)cc2)nc1	FGF22 binding 43
CCCC#Cc1ccc2c(c1)[C@@H]1[C@@H](CCN1S(=O)(=O)c1ccccc1)[C@@H](CO)N2C	none (no result: ERAP1 HTS inh, FGF22 binding, SIRT5 block)
Cc1ccccc1S(=O)(=O)N1CCCCN2[C@@H](CO)[C@H](c3ccc(-c4cccc(F)c4)cc3)[C@@H]2C1	SIRT5 block 18 (no result: FN deposition inh)
CC1=C(C)/C(=N\OS(=O)(=O)c2ccc(C)cc2)C=CC1=O	FN deposition inh 33 (no result: ERAP1 HTS inh, FGF22 binding, SIRT5 block, PGC1a acetyl inh)
COc1ccccc1CNc1nc(NCc2cnc(C)cn2)c2sccc2n1	FN deposition inh 35 (no result: PGC1a acetyl inh)
Cc1cccc(N2CC(O)=C(c3nc4ccccc4n3C)C2=N)c1	none (no result: ERAP1 HTS inh, FGF22 binding, SIRT5 block)
CN(C)c1ccc(Sc2ccc3nc(N)nc(N)c3c2)cc1	PGC1a acetyl inh 45.8
C[C@H](CO)N1C[C@H](C)[C@H](CN(C)C(=O)Nc2ccccc2)Oc2c(NS(=O)(=O)c3cccs3)cccc2C1=O	none (no result: FN deposition inh, ERAP1 HTS inh, FGF22 binding, SIRT5 block)
CCS(=O)(=O)Nc1ccc2c(c1)C(=O)N(C)C[C@@H](OC)[C@@H](C)CN(C)[C@H](C)CO2	none
COc1ccccc1C/C(N)=N/OC(=O)c1cccs1	none
NC(=S)N=Nc1c(O)n(CCCl)c2ccc(Cl)cc12	FGF22 binding 43.6
CCOc1ccc(C(=O)N2CCN(c3cnn(-c4ccccc4)c(=O)c3Cl)CC2)cc1	FGF22 binding 44 (no result: PGC1a acetyl inh)
Cc1ccc(-c2cnc3c(c2)C(=O)N([C@H](C)CO)C[C@H](C)[C@@H](CN(C)Cc2ccccc2F)O3)cc1	SIRT5 block 12.9!
Cc1noc(C)c1NC(=O)Nc1ccc2c(c1)C(=O)N([C@@H](C)CO)C[C@@H](C)[C@@H](CN(C)S(=O)(=O)c1cn(C)cn1)OCCCC[C@@H](C)O2	SIRT5 block 17.4 (no result: FN deposition inh)
COCCNc1nc2ccccc2n2cnnc12	SIRT5 block 17 (no result: PGC1a acetyl inh)
CC(C)c1ccc(OCc2cccc(C(=O)N/N=C/c3cccnc3)c2)cc1	FGF22 binding 28
CC(C)c1ccccc1NC(=O)Cn1c(-c2ccccc2Cl)nc2ccccc21	PGC1a acetyl inh 43 (no result: ERAP1 HTS inh, FGF22 binding, SIRT5 block)
O=C(c1ccc(-n2nc(C(F)(F)F)c3c2CCCC3)cc1)N1CCOCC1	FGF22 binding 43 (no result: PGC1a acetyl inh)
O=C(CSc1ncnc2sc(-c3ccccc3)cc12)NC1CCS(=O)(=O)C1 (stereo not given)	FGF22 binding 43.2 (no result: PGC1a acetyl inh)
COc1ccc(NC(=O)Nc2ccc3c(c2)CC(=O)N([C@@H](C)CO)C[C@H](C)[C@@H](CN(C)Cc2ccc(Oc4ccccc4)cc2)O3)cc1	SIRT5 block 22.8 (no result: FN deposition inh)
Cc1cc(O)c(N=Nc2ccc(C(=O)O)cc2)cc1C	PGC1a acetyl inh 50.1
C[C@H]1CCCCO[C@@H](CN(C)Cc2ccc(C(=O)O)cc2)[C@@H](C)CN([C@@H](C)CO)C(=O)c2cc(NC(=O)NC3CCCCC3)ccc2O1	none (no result: FN deposition inh)
CO[C@H]1CN(C)C(=O)c2cc(NS(C)(=O)=O)ccc2OC[C@@H](C)NC[C@H]1C	none (no result: FGF22 binding)
Cc1ccc(-c2nnn(CC(=O)N(Cc3ccccc3)C(C(=O)NC(C)(C)C)c3ccncc3)n2)o1 (stereo not given)	none (no result: FN deposition inh)
CO[C@H]1CN(C)C(=O)c2ccc(NS(C)(=O)=O)cc2OC[C@H](C)N(Cc2nccs2)C[C@@H]1C	none
CCN(C(=O)CN1CCN(c2ccccc2F)CC1)c1c(N)n(Cc2ccccc2)c(=O)[nH]c1=O	none
CCC(=O)Nc1ccc2c(c1)C(=O)N(C)C[C@@H](OC)[C@@H](C)CN(CCC(F)(F)F)[C@H](C)CO2	SIRT5 block 16
CC(C)(C)c1ccc(C(=O)NCCC(=O)NCc2ccc(F)cc2)cc1	SIRT5 block 15 (no result: PGC1a acetyl inh)
C[C@H]1CN([C@@H](C)CO)S(=O)(=O)c2ccc(C#CC3CC3)cc2O[C@H]1CN(C)C(=O)c1ccccn1	SIRT5 block 30
COc1ccc(-c2csc(-c3ccccc3)n2)c(OC)c1	FGF22 binding 43
CCC(=O)c1ccc(OCC(O)Cn2c(C)nc3ccccc32)cc1 (stereo not given)	none (no result: ERAP1 HTS inh, FGF22 binding, SIRT5 block)
O=C(COC(=O)c1ccccc1)Nc1ncc([N+](=O)[O-])s1	SIRT5 block 21
CCN(CC)S(=O)(=O)c1ccc(/C=C/C(=O)OCC(=O)Nc2ccc(S(N)(=O)=O)cc2)cc1	none (no result: PGC1a acetyl inh)
CCOc1ccc(CNC(=O)CCCC(=O)n2ncc3cc(C)ccc32)cc1	SIRT5 block 15
CN1CCN(/N=C/c2cccc(Cl)c2Cl)CC1	FGF22 binding 44.0 (no result: PGC1a acetyl inh)
Cc1cc(C)n(CC(=O)c2cccc(N)c2)n1	SIRT5 block 20
COCCNC(=O)C[C@@H]1C=C[C@H](NC(=O)NC2CCCC2)[C@@H](CO)O1	none
CC(C)(C)c1ccc(NC(=O)CON=C(N)c2ccccc2)cc1	none (no result: PGC1a acetyl inh)
CCCCC[C@H](C)N1C[C@@H](COCc2ccccc2)Oc2cc(N3CCC[C@H]3CO)ccc2S1(=O)=O	SIRT5 block 20.7 (no result: PGC1a acetyl inh)
C[C@@H]1CN([C@H](C)CO)C(=O)c2cccc(NC(=O)Nc3ccc(C(F)(F)F)cc3)c2O[C@H]1CN(C)S(=O)(=O)c1cccs1	SIRT5 block 17
Cc1ccc(S(=O)(=O)N(C)C[C@@H]2OCCCC[C@H](C)Oc3ccc(NS(C)(=O)=O)cc3C(=O)N([C@H](C)CO)C[C@@H]2C)cc1	none
O=C(NCC[C@H]1CC[C@H](NC(=O)c2ccccc2F)[C@@H](CO)O1)c1ccc2c(c1)OCO2	none
Cc1[nH]c2ccccc2c1C1=NNC(=Nc2ccc(F)cc2)SC1	none (no result: PGC1a acetyl inh)
CN(Cc1ccccc1)C(=O)c1[nH]cnc1C(=O)Nc1ccc(Br)cc1F	SIRT5 block 18.0 (no result: PGC1a acetyl inh)
N/C(=N\OC(=O)C1CCCCC1)c1ccncc1	FGF22 binding 43 (no result: FN deposition inh)
C[C@H](CO)N1C[C@H](C)[C@@H](CN(C)Cc2ccc(C(F)(F)F)cc2)OCCCC[C@H](C)Oc2ccc(NS(=O)(=O)c3ccc(Cl)cc3)cc2C1=O	SIRT5 block 19
C[C@@H]1CCCCO[C@H](CN(C)S(=O)(=O)c2cn(C)cn2)[C@@H](C)CN([C@H](C)CO)C(=O)c2cc(NC(=O)Nc3cccc4ccccc34)ccc2O1	FGF22 binding 1.7 (no result: FN deposition inh)
